Ki and IC50 data for seven molecules are collected here from ChEMBL document CHEMBL4680104, “Structure-Based Optimization of Small-Molecule Inhibitors for the β-Catenin/B-Cell Lymphoma 9 Protein-Protein Interaction” (J Med Chem, 2018).

In experiment [1] the target is T1, beta-catenin-B-cell lymphoma 9 protein complex (Homo sapiens, UniProt P35222).
T1 sequence (P35222 whole entry): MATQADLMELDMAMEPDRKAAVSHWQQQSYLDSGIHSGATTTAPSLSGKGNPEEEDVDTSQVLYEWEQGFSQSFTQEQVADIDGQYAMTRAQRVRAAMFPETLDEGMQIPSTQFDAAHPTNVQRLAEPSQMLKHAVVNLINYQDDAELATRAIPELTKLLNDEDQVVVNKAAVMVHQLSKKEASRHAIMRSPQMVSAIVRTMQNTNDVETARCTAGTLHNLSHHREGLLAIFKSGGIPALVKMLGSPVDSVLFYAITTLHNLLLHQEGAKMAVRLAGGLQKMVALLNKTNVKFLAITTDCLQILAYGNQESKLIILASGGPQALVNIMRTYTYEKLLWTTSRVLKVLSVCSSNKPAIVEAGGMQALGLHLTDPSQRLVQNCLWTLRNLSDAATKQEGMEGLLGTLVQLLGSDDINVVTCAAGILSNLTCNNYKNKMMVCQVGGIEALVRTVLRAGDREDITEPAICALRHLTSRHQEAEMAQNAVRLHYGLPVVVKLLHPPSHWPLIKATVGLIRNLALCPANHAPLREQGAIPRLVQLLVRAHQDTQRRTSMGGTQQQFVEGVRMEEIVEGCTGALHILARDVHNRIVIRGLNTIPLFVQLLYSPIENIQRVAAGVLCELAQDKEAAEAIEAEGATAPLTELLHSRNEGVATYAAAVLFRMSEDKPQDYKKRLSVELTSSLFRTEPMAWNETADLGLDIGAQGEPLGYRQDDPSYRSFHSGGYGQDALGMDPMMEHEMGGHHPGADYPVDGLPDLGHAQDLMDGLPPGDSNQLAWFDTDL
T1 sequence (O00512 whole entry): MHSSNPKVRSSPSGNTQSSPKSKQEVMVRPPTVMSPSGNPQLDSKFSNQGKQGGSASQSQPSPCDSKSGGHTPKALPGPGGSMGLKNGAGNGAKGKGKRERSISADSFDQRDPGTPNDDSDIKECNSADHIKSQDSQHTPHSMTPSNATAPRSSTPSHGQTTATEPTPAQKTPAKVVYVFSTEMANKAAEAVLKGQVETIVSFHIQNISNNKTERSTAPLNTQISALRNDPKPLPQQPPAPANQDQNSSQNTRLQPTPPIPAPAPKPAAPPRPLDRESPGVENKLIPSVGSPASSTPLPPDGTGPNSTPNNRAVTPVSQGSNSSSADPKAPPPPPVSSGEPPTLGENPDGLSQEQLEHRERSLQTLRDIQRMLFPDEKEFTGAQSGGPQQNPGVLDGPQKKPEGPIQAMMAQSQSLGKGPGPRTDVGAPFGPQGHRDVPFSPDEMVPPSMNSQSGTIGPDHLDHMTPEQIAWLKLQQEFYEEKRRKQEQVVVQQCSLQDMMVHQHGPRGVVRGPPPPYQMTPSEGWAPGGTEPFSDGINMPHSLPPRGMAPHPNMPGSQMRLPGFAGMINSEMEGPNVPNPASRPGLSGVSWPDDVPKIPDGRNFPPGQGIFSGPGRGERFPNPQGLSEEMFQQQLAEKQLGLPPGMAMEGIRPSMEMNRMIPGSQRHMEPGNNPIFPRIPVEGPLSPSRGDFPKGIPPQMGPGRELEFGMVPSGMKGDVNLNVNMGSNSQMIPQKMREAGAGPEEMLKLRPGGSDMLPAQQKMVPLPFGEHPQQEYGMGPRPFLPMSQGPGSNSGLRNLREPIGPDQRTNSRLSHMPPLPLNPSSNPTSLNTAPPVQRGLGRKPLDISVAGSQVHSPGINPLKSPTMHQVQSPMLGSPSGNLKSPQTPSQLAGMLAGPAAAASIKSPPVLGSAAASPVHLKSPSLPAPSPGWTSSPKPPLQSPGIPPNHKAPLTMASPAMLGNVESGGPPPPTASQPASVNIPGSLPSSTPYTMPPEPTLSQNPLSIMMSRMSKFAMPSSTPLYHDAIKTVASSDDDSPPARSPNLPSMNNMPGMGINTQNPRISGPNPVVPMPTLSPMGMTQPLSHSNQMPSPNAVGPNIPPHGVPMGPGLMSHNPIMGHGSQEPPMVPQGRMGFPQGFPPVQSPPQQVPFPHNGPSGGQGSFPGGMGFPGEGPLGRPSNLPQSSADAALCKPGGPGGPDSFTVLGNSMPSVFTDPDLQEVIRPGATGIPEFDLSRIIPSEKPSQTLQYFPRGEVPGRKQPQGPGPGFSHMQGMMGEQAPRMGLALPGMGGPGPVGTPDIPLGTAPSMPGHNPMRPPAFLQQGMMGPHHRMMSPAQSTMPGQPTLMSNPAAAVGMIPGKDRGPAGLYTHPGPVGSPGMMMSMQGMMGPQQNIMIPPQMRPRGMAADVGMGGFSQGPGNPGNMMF
The experiment is described as follows: Inhibition of protein interaction between C-terminal 6x-histidine tagged full-length beta-catenin (1 to 781 residues) (unknown origin)/N-terminal biotinylated human BCL9 ( 350 to 375 residues) incubated for 1 hr by Alpha-screen competitive inhibition assay. It is filed as protein-complex assay. The method in brief:
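Full-length β-catenin (residues 1–781) with a C-terminal His6 tag was expressed in E. coli BL21(DE3) after IPTG induction at 20 °C. It was purified by Ni-NTA, anion-exchange and size-exclusion chromatography. For the assay, 40 nM β-catenin was preincubated for 30 min at 4 °C with 5 nM biotinylated BCL9 or 10 nM biotinylated E-cadherin. Inhibitor was then added for 1 h at 4 °C, followed by 10 μg/mL donor and acceptor beads for 1 h at 4 °C. IC50 was obtained by nonlinear fit and converted to Ki by the Nikolovska-Coleska method. Triplicate, mean ± SD.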

The target of experiment [2] is T1, beta-catenin-B-cell lymphoma 9 protein complex. The experiment is described as follows: Inhibition of protein interaction between beta-catenin (unknown origin)/BCL9 in HEK293 cells transfected with beta-catenin assessed as reduction in Wnt/beta-catenin transactivation incubated for 24 hrs by Wnt-responsive TOP-Flash luciferase reporter assay. The experiment is classed as cell-based. The procedure, abridged: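 HEK293 cells were cotransfected using FuGENE6 with 45 ng TOPFlash or FOPFlash reporter, 135 ng pcDNA3.1-β-catenin and 20 ng pCMV-RL normalization reporter. After 24 h in DMEM with 10% FBS at 37 °C, inhibitors or DMSO were added for 24 h. Reporter activity was read with a dual luciferase system, normalized, and compared with DMSO-treated cells. Triplicate.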

The test system of a further experiment is SW480. In words: Cytotoxicity in human SW480 cells assessed as reduction in cell viability incubated for 72 hrs by MTS assay. The experiment is classed as functional, cell-based. To be noted: SW480, 72 h. The procedure, abridged: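 Cells seeded at 5 × 10^3 cells/well, kept overnight at 37 °C, then exposed to inhibitors at various concentrations for 72 h. Viability read with a freshly mixed PMS (0.92 mg/mL) : MTS (2 mg/mL) reagent at 1:19, incubated 3 h at 37 °C, A490 measured. […] Triplicate; mean ± SD.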

Experiment [3] has as its target T1, beta-catenin-B-cell lymphoma 9 protein complex. The experiment is described as follows: Inhibition of protein interaction between beta-catenin (unknown origin)/BCL9 in human SW480 cells transfected with beta-catenin assessed as reduction in Wnt/beta-catenin transactivation incubated for 24 hrs by Wnt-responsive TOP-Flash luciferase reporter assay. It is filed as cell-based.

Molecule `Cl.Cl.O=C(Nc1ccc(O[C@H]2CCNC2)c(-c2ccc(F)cc2)c1)c1ccc(O[C@H]2CCNC2)c(-c2ccc3cc(F)ccc3c2)c1` came in with a Ki in experiment [1] of 1.3 µM. Besides, the figures for the IC50 (in experiment [2]; with SW480; in experiment [3]) were 10 µM, 1.8 µM and 12 µM, respectively.
As to `Cc1cc(F)ccc1-c1cc(NC(=O)c2ccc(O[C@H]3CCNC3)c(-c3ccc(F)c(F)c3)c2)ccc1O[C@H]1CCNC1.Cl.Cl`, the Ki in experiment [1] is 3.5 µM. Also, the IC50 was found to be 0.9 µM in the experiment on SW480 and 2 µM in experiment [3].
The molecule `Cl.Cl.O=C(Nc1ccc(O[C@H]2CCNC2)c(-c2ccc(F)cc2)c1)c1ccc(O[C@H]2CCNC2)c(C2CCC(C(F)(F)F)CC2)c1` (stereo not given in full) registered a Ki in experiment [1] of 4.2 µM. For the same molecule, the 50% inhibitory concentration (IC50) was determined as 10 µM in experiment [2], 3.6 µM in the experiment on SW480 and 10 µM in experiment [3].
Regarding `Cl.Cl.O=C(Nc1ccc(O[C@@H]2CCNC2)c(-c2cccc(-c3nn[nH]n3)c2)c1)c1ccc(O[C@H]2CCNC2)c(-c2ccc(F)c(F)c2)c1`, the values for the IC50 (in experiment [2]; in the experiment with SW480; in experiment [3]) were 25 µM, 41 µM and 25 µM, respectively.
Take `Cl.Cl.O=C(Nc1ccc(O[C@H]2CCNC2)c(-c2ccc(F)cc2)c1)c1ccc(O[C@H]2CCNC2)c(-c2ccc3ccsc3c2)c1`: the Ki in experiment [1] was determined as 1.3 µM. The IC50 in experiment [2] was found to be 6.2 µM; in the experiment with SW480, 2 µM; in experiment [3], 1.2 µM.
For `Cl.Cl.O=C(Nc1ccc(O[C@H]2CCNC2)c(-c2ccc(F)cc2)c1)c1cnc(O[C@H]2CCNC2)c(-c2ccc(F)c(F)c2)c1` the same measures were 8.7 µM, 22 µM, 3 µM and 5.9 µM.
`Cl.Cl.O=C(Nc1ccc(O[C@H]2CCNC2)c(-c2ccc(F)cc2)c1)c1ccc(O[C@H]2CCNC2)c(-c2ccc(F)c(F)c2)c1`: the Ki in experiment [1] was determined as 2.1 µM. Also, the IC50 in experiment [2] was determined as 4.5 µM; in experiment [3] it was 2.9 µM.
